Values after ≈ are worked out from the molar mass of the structure shown. Active and inactive are the calls of the source. The calls are words filed in the database; no cut-off is given here.

For one assay, the system named is Legionella pneumophila. Briefly: Antibacterial activity against Legionella pneumophila Corby by microtiter plate assay. The class given is functional. The gist of the method: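 Broth microdilution MIC in liquid medium in microtiter wells. Legionella pneumophila Corby grown in YEB medium (10 g ACES, 10 g yeast extract per 1000 mL water, pH 6.9, plus supplements). Value reported as the minimum inhibitory concentration.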

The next assay relates to Escherichia coli. Kind of assay: Antibacterial activity against Escherichia coli K-12 by microtiter plate assay. The class given is functional, organism-based. The gist of the method:
(§1)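 Minimum inhibitory concentration determined in liquid medium in microtiter wells.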

Another assay relates to Priestia megaterium. Briefly: Antibacterial activity against Bacillus megaterium by microtiter plate assay. The class given is functional, organism-based. The method in brief: as §1
The test system of a further assay is Microbotryum violaceum. Kind of assay: Antifungal activity against Microbotryum violaceum assessed as zone of inhibition measured as radius at 50 ug by agar diffusion assay. The class given is functional. The note with it: for zone of inhibition at 50 µg/disc: read-out: IZ. The gist of the method: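 Samples at 1 mg/mL in acetone; 50 μg applied to a 9 mm sterile filter disk on MPY agar. The plate was then sprayed with a Microbotryum violaceum suspension and incubated at 20 °C. The inhibition zone radius was measured in mm from the disk centre.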
On the technique in general: Agar diffusion results depend on both activity and mobility in agar.

Broadly, the MIC is the least concentration at which growth counts as inhibited. Lower therefore signals inhibition by little substance. As for `C[C@H]1Oc2cccc(O)c2C(=O)[C@@H]1O`, it took 1000 mg/L (≈ 5.15 mM) to inhibit growth in the assay on Legionella pneumophila (MIC). Also, the outcome in the assay with Escherichia coli and with Priestia megaterium was inactive.
Turning to `CC(C)=O` [ACETONE], the zone of inhibition at 50 µg/disc in the assay on Microbotryum violaceum is 0 mm.
Still for that read-out and setting: the result for `C[C@@H]1C[C@@H]([C@H](O)CC2CC(=O)NC(=O)C2)C(=O)[C@@H](C)C1` [CYCLOHEXIMIDE] reads 50 mm.
In the case of `Cc1cc(O)c2c(c1)O[C@@]1(C)[C@@H](O)CC[C@H](O)[C@]1(O)C2=O` [DIVERSONOL], the zone of inhibition at 50 µg/disc in the assay with Microbotryum violaceum came out at 0 mm. The same molecule returned an MIC in the assay on Legionella pneumophila of 1000 mg/L (≈ 3.4 mM). Further, the result in the assay on Escherichia coli and in the assay on Priestia megaterium was inactive.
In the case of `CC(C)[C@@H](C)/C=C/[C@@H](C)[C@H]1CC[C@H]2C3=CC=C4C[C@@H](O)CC[C@]4(C)[C@H]3CC[C@]12C` [ERGOSTEROL], the outcome with Microbotryum violaceum, in the assay with Escherichia coli and in the assay with Priestia megaterium was inactive. Further, the lowest concentration to inhibit growth against Legionella pneumophila (MIC) was 250 mg/L (≈ 0.63 mM).
Turning to `NC[C@H]1O[C@H](O[C@H]2[C@H](O)[C@@H](O[C@H]3O[C@H](CO)[C@@H](O)[C@H](N)[C@H]3O)[C@H](N)C[C@@H]2N)[C@H](O)[C@@H](O)[C@@H]1O` [KANAMYCIN], in the assay on Legionella pneumophila, it took 12.5 mg/L (≈ 0.0258 mM) to inhibit growth (MIC).
Turning to `COC1=CC(=O)[C@@H](O)[C@@]2(O)C(=O)c3c(O)cc(C)cc3O[C@]12C` [MICRODIPLODIASOLOL], in the assay with Microbotryum violaceum, the zone of inhibition at 50 µg/disc stood at 6 mm. The same molecule came in with a minimal inhibitory concentration (MIC) in the assay on Legionella pneumophila of 1000 mg/L (≈ 3.12 mM). For the same molecule, the result in the assay with Escherichia coli and in the assay on Priestia megaterium was inactive.
Turning to `C[C@@]12Oc3cc(CO)cc(O)c3C(=O)[C@@]1(O)[C@@H](O)CC[C@@H]2O` [MICRODIPLODIASOL], the minimal inhibitory concentration (MIC) in the assay on Legionella pneumophila came out at 125 mg/L (≈ 0.403 mM). In addition, the result in the assay with Escherichia coli and with Priestia megaterium was inactive.
Take `C[C@]1([C@H]2CCC(=O)O2)CC(=O)c2c(O)cc(O)cc2O1` [MICRODIPLODIASONE]: the zone of inhibition at 50 µg/disc in the assay with Microbotryum violaceum was 0 mm. The same molecule had an MIC in the assay on Legionella pneumophila of 1000 mg/L (≈ 3.59 mM). Further, the result with Escherichia coli and in the assay on Priestia megaterium was inactive.
In the case of `CC1(C)S[C@@H]2[C@H](NC(=O)Cc3ccccc3)C(=O)N2[C@H]1C(=O)O` [PENICILLIN G], the zone of inhibition at 50 µg/disc in the assay with Microbotryum violaceum is 0 mm.
Same read-out and setting: the value for `CN(C)[C@@H]1C(O)=C(C(N)=O)C(=O)[C@@]2(O)C(O)=C3C(=O)c4c(O)cccc4[C@@](C)(O)[C@H]3C[C@@H]12` [TETRACYCLINE] was 0 mm.
For the molecule NYSTATIN, in the assay on Microbotryum violaceum, the inhibition zone (IZ) was 20 mm.

The values above are taken from ChEMBL document CHEMBL1764948, “Diversonol and blennolide derivatives from the endophytic fungus Microdiplodia sp.: absolute configuration of diversonol” (2011).
